Test [1] deals with T1, A disintegrin and metalloproteinase with thrombospondin motifs 5 (Homo sapiens, UniProt Q9UNA0).
T1 sequence (Q9UNA0 whole entry): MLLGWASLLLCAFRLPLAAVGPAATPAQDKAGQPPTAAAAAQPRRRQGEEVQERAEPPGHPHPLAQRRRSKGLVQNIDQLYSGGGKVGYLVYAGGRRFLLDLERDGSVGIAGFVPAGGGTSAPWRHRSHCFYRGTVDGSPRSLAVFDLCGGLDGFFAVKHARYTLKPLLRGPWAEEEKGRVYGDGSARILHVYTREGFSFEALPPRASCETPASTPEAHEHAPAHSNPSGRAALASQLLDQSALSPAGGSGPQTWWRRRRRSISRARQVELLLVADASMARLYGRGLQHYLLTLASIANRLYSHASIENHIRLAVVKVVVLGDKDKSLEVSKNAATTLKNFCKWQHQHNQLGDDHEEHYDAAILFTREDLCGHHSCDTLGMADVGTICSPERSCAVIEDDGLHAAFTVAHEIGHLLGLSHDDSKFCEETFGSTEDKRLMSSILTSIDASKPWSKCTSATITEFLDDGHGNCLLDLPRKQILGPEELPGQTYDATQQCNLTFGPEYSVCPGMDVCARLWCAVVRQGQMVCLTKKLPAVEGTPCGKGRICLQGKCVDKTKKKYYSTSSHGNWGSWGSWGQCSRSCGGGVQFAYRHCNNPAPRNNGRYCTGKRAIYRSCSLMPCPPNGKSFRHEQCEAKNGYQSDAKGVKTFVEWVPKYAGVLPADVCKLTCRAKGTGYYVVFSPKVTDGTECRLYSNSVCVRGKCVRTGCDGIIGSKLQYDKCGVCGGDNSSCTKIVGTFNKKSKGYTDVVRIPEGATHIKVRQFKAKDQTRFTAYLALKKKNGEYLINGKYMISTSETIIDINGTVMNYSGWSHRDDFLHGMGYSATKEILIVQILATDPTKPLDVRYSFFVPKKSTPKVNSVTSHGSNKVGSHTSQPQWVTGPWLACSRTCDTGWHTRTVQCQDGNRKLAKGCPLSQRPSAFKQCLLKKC
As to the kind of experiment: Inhibition of human recombinant aggrecanase 2 after 150 mins by fluorescence plate reader.

The target of the next test is T2, Interstitial collagenase (Homo sapiens, UniProt P03956).
T2 sequence (P03956 whole entry): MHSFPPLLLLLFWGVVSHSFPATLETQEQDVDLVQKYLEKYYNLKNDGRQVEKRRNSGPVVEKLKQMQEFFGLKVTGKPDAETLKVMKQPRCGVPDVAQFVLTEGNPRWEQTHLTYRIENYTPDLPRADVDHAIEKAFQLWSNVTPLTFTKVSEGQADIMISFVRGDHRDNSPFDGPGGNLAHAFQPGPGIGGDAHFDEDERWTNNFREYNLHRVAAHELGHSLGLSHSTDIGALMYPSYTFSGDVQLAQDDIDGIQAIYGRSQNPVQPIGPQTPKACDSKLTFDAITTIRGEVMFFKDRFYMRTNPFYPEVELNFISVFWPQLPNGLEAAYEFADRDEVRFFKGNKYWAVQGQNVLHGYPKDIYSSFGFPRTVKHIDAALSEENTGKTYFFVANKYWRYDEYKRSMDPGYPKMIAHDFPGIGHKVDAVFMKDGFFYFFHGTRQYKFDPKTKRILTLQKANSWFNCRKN
Briefly: Inhibition of human recombinant MMP1 after 60 mins by fluorescence plate reader. The procedure, abridged:
(§1)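 Recombinant human enzyme at 20 ng/mL with 10 μM MOCAc-Lys-Pro-Leu-Gly-Leu-A2pr(Dnp)-Ala-Arg-NH₂, in 100 mM Tris-HCl pH 7.5, 150 mM NaCl, 10 mM CaCl₂, 0.05% Brij-35. Enzyme pretreated with inhibitor for 15 min at 25 °C, then substrate added. Fluorescence (ex 325, em 405 nm) read at 60 min. IC50 taken from three points in the linear range; mean of ≥2 determinations.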

Test [2] deals with Matrix metalloproteinase-14 (Homo sapiens, UniProt P50281). Briefly: Inhibition of human recombinant MMP14 after 60 mins by fluorescence plate reader. The method, boiled down:
as §1

For test [3], the target named is Disintegrin and metalloproteinase domain-containing protein 17 (Homo sapiens, UniProt P78536). Briefly: Inhibition of human recombinant TACE after 60 mins by fluorescence plate reader. The method, boiled down: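 rh-TACE at 80 ng/mL with 10 μM MCA-Pro-Leu-Ala-Gln-Ala-Val-Dpa-Arg-Ser-Ser-Ser-Arg-NH₂, in 100 mM Tris-HCl pH 7.5, 150 mM NaCl, 10 mM CaCl₂, 0.05% Brij-35. Inhibitor preincubated for 15 min at 25 °C. Fluorescence (ex 325/em 405 nm) read at 60 min. IC50 from three linear-range points; mean of ≥2.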
Disintegrin and metalloproteinase domain-containing protein 17, sequence (P78536 whole entry, the tested form may be a part): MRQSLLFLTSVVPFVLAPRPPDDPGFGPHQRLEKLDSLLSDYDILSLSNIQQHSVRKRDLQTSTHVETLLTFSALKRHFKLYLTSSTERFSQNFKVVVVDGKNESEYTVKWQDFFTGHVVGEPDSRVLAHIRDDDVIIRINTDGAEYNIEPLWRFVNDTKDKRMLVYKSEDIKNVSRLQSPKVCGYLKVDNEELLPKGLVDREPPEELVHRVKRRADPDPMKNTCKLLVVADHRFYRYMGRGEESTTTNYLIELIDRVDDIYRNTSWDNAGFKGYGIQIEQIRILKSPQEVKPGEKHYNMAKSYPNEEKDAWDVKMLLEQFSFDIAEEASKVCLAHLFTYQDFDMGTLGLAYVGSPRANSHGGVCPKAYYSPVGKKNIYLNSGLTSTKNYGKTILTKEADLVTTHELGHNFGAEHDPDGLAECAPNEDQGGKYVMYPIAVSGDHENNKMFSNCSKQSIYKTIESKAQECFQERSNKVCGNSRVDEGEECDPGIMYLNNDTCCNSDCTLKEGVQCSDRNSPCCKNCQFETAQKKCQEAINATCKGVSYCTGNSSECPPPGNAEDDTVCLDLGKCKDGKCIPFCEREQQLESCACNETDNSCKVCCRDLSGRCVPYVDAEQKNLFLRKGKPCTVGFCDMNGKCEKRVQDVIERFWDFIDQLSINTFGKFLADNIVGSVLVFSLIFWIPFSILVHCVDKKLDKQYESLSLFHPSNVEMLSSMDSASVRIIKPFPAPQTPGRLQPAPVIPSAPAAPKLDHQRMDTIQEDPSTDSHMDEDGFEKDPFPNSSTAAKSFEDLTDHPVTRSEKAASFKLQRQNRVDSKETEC

In test [4] the target is T3, A disintegrin and metalloproteinase with thrombospondin motifs 4 (Homo sapiens, UniProt O75173).
T3 sequence (O75173 whole entry): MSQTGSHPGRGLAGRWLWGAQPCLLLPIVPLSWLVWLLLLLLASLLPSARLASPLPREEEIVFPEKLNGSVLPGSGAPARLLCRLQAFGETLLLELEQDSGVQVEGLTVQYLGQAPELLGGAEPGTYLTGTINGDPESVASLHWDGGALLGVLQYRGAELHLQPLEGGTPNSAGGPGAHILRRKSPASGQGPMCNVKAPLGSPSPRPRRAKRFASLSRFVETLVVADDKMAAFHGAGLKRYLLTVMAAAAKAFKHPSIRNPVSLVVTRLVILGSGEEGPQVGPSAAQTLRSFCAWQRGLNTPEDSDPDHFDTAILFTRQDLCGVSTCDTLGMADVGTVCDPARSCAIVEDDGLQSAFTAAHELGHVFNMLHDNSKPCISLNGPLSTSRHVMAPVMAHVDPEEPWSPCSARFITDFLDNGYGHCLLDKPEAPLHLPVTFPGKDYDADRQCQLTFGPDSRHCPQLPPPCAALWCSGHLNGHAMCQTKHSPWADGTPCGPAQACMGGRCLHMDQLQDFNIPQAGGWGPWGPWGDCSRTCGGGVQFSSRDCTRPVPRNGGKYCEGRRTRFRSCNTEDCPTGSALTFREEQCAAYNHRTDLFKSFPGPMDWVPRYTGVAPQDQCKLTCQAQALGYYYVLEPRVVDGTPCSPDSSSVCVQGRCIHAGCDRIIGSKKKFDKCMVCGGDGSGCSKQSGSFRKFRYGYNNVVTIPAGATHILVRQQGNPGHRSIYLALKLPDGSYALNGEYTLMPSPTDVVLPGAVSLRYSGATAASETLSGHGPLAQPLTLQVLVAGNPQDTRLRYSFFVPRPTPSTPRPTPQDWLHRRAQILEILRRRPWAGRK
As to the kind of experiment: Inhibition of human recombinant aggrecanase 1 after 150 mins by fluorescence plate reader.

For the next test, the species on record is Homo sapiens. As to the kind of experiment: Selectivity ratio of IC50 for human recombinant MMP14 to IC50 for human recombinant aggrecanase 2.

Each structure is given as a SMILES string.

With `O=C(NO)[C@@H](NCC1CC1)[C@@H](Cc1cccc(O)c1)C(=O)N[C@H]1c2ccccc2C[C@H]1O`, the IC50 in test [1] is 12 nM; at Interstitial collagenase it was over 10000 nM; in test [2] it was over 10000 nM; in test [3], 430 nM; in test [4] it was 3 nM.

For `C[C@@H]1CN(S(=O)(=O)N[C@@]2(C(=O)O)[C@H](C)[C@@H]2c2ccccc2)CCN1c1cc(C(F)F)on1`, the IC50 in test [1] is 27 nM; at Interstitial collagenase it was over 10000 nM; in test [2], 5400 nM; in test [3], over 10000 nM. In the test listed under Homo sapiens, the Ratio IC50 was found to be 200.

As for `C[C@@H]1[C@H](c2ccccc2)[C@]1(NS(=O)(=O)N1CCN(c2ccc(Cl)cc2)[C@@H](C)C1)C(=O)O`, the IC50 in test [1] was 47 nM; at Interstitial collagenase, over 10000 nM; in test [2], 2500 nM; in test [3] it was over 10000 nM. The Ratio IC50 in the test listed under Homo sapiens amounted to 10.

Turning to `CC(C)(NC(=O)[C@H](CCC(=O)O)NC(=O)c1ccc(-c2ccccc2)cc1)c1ccccc1`, the 50% inhibitory concentration (IC50) was 1100 nM in test [1] and 210 nM in test [4].

Consider `CC1(C)C[C@@H](O)CN(S(=O)(=O)c2ccc(OCc3ccc(Cl)cc3Cl)cc2)[C@H]1C(=O)NO`, for which the IC50 was 1.4 nM in test [1] and 1.1 nM in test [4].

With `C[C@@H]1CN(S(=O)(=O)N[C@@]2(C(=O)O)[C@H](C)[C@@H]2c2ccccc2)CCN1c1ccc(Cl)cc1`, the IC50 in test [1] is 37 nM; on Interstitial collagenase it was over 10000 nM; in test [2], 2100 nM; in test [3] it was over 10000 nM. The Ratio IC50 in the test filed under Homo sapiens stood at 10.

In the case of `O=C(NO)c1nc2ccccc2c2c1CN(c1ccc(OCc3ccccc3)cc1)C2=O`, the IC50 in test [1] was determined as 950 nM; in test [4], 210 nM.

`C[C@@H]1[C@H](c2ccccc2)[C@]1(NS(=O)(=O)N1Cc2nc3cc(Cl)ccn3c2C1)C(=O)O`: the IC50 in test [1] is 66 nM; at Interstitial collagenase, 3700 nM; in test [2], 280 nM; in test [3], over 10000 nM.

For the compound `C[C@@H]1[C@H](c2ccccc2)[C@]1(NS(=O)(=O)N1CCc2c(nn3cc(F)ccc23)C1)C(=O)O`, the IC50 in test [1] is 8.6 nM; at Interstitial collagenase it was 4200 nM; in test [2], 140 nM; in test [3], over 10000 nM.

Turning to `C[C@@H]1[C@H](c2ccccc2)[C@]1(NS(=O)(=O)N1CCc2c([nH]c3cc(F)ccc23)C1)C(=O)O`, the IC50 in test [1] is 38 nM; on Interstitial collagenase, 2300 nM; in test [2], 98 nM; in test [3], over 10000 nM.

On to `COc1ccc2c(c1)nc1n2CCN(S(=O)(=O)N[C@@]2(C(=O)O)[C@H](C)[C@@H]2c2ccccc2)C1`, for which the concentration for half-maximal inhibition (IC50) is 330 nM in test [1], over 10000 nM at Interstitial collagenase, 4300 nM in test [2] and over 10000 nM in test [3].

Take `C[C@@H]1[C@H](c2ccccc2)[C@]1(NS(=O)(=O)N1CCn2c(cc3cc(Cl)sc32)C1)C(=O)O`: the IC50 was 110 nM in test [1], over 10000 nM at Interstitial collagenase, 2300 nM in test [2] and over 10000 nM in test [3].

The term IC50 denotes the point on the concentration scale where inhibition reaches its midpoint.

The record behind these values is ChEMBL document CHEMBL1765003, “Discovery of (1S,2R,3R)-2,3-dimethyl-2-phenyl-1-sulfamidocyclopropanecarboxylates: novel and highly selective aggrecanase inhibitors” (J Med Chem, 2011).
